Source: ChEMBL document CHEMBL1914438, “Synthesis and biological activity of novel N-cycloalkyl-(cycloalkylaryl)-2-[(3-R-2-oxo-2H-[1,2,4]triazino[2,3-c]quinazoline-6-yl)thio]acetamides” (2011)

Tests used:
Assay type in all cases: functional
M14 = assay: Cytotoxicity against human M14 cells assessed as cell growth at 10^-5 M after 48 hrs by SRB assay; conditions: M14, 48 h, read-out: Activity
In short: (§1)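 NCI 60-cell-line one-dose primary screen: cells inoculated and preincubated 24–48 h, then test agent added at a single 10^-5 M concentration for a further 48 h. Endpoint is sulforhodamine B protein staining read spectrophotometrically. Reported as percent growth relative to untreated control cells.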

UACC-62 = assay: Growth inhibition of human UACC62 cells after 48 hrs by SRB assay; conditions: UACC-62, 48 h
In short: (§2)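 NCI 60-cell-line human tumor panel. Cells were inoculated and preincubated for 24–48 h, then exposed continuously to compound for 48 h. Primary screen used a single 10^-5 M concentration. Growth was measured by sulforhodamine B protein staining, read spectrophotometrically, and reported as percent growth versus untreated controls. Selected compounds were also run at five 10-fold dilutions (10^-4 to 10^-8 M) to derive GI50 from time-zero-corrected absorbances.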

[1] = system: Photobacterium leiognathi; assay: Antibacterial activity against Photobacterium leiognathi Sh1 assessed as inhibition of bacterial luminescence at 0.025 mg/mL after 10 mins by bioluminometry-based acute action test; set-up: scale not given: the % may be the effect or the level left
In short: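 Marine P. leiognathi Sh1 (Azov Sea shrimp isolate) diluted in chloride solution to 10^5 cells/mL; compounds suspended in DMSO mixed with 1 mL bacterial suspension. Acute test: 10 min at 25 °C, then bioluminescence measured by bioluminometer as % of compound-free control. Tetracycline reference.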

TK-10 = assay: Cytotoxicity against human TK10 cells assessed as cell growth at 10^-5 M after 48 hrs by SRB assay; conditions: TK-10, 48 h, read-out: Activity
In short: (§3)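 NCI human tumor cell line panel from nine cancer types. Each line was inoculated and preincubated 24–48 h, then exposed to a single concentration (10^-5 M) for 48 h. Growth was read by sulforhodamine B protein staining, measured spectrophotometrically. Value reported as percent growth of treated cells relative to untreated controls.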

SNB-19 [2] = assay: Growth inhibition of human SNB19 cells after 48 hrs by SRB assay; conditions: SNB-19, 48 h; in short: as §2
[3] = system: Photobacterium leiognathi; assay: Antibacterial activity against Photobacterium leiognathi Sh1 assessed as inhibition of bacterial luminescence at 0.25 mg/mL after 10 mins by bioluminometry-based chronic action test; set-up: scale not given: the % may be the effect or the level left; conditions: in the assay text read “after 16 to 18 hrs” for “after 10 mins”
In short: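 Chronic (growth plus luminescence) test with P. leiognathi Sh1 at 10^5 cells/mL in chloride solution, compounds added in DMSO. After 10 min at 25 °C, growth medium added at 1:50 and the mix incubated 16–18 h at 30 °C. Luminescence then measured by bioluminometer as % of untreated control. Tetracycline reference.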

NCI-H522 = assay: Growth inhibition of human NCI-H522 cells after 48 hrs by SRB assay; conditions: NCI-H522, 48 h
In short: (§4)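 NCI panel of about 60 human tumor lines, 48 h continuous exposure at five 10-fold dilutions from 10^-4 to 10^-8 M. SRB protein staining was read as absorbance at time zero, in untreated controls and at each concentration. GI50 is the concentration giving 50% lower net protein increase than controls. TGI is where Ti = Tz, and LC50 is 50% protein loss versus start.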

HOP-62 = assay: Growth inhibition of human HOP62 cells after 48 hrs by SRB assay; conditions: HOP-62, 48 h; in short: as §4
Yamadazyma tenuis = assay: Antifungal activity against Candida tenuis assessed as zone of inhibition at 0.5 mg/mL after 48 to 72 hrs by stiff-plate agar-diffusion method; conditions: read-out: DIZ
[4] = Cytotoxicity against human NCI60 cells assessed as cell growth at 10^-5 M after 48 hrs by SRB assay; conditions: NCI60, 48 h, read-out: Activity; in short: as §3
SNB-19 [5] = assay: Cytotoxicity against human SNB19 cells assessed as cell growth at 10^-5 M after 48 hrs by SRB assay; conditions: SNB-19, 48 h, read-out: Activity; in short: as §3
HCT-116 = assay: Cytotoxicity against human HCT116 cells assessed as cell growth at 10^-5 M after 48 hrs by SRB assay; conditions: HCT-116, 48 h, read-out: Activity; in short: as §1
HOP-92 = assay: Cytotoxicity against human HOP92 cells assessed as cell growth at 10^-5 M after 48 hrs by SRB assay; conditions: HOP-92, 48 h, read-out: Activity; in short: as §1
SF-268 = assay: Cytotoxicity against human SF268 cells assessed as cell growth at 10^-5 M after 48 hrs by SRB assay; conditions: SF-268, 48 h, read-out: Activity; in short: as §3
[6] = read-out: pLC50 (the source's name) (converted)

In the case of `CCC1C2CCC(C2)C1NC(=O)CSc1nc2ccccc2c2nc(=O)c(-c3ccc(OC)cc3)nn12` (configuration not stated), the growth at 10 µM (M14) is reported as 44.2%, the GI50 (UACC-62) is reported as 3.55 µM and the CC50 (UACC-62; [6]) is reported as over 50.1 µM. For the same molecule, the TGI (UACC-62; read-out: pTGI (converted)) was 26.3 µM, the Activity [1] was 38.5% and the growth at 10 µM (TK-10) was 13.8%. It also gave a GI50 (SNB-19 [2]) of 3.47 µM, a CC50 (SNB-19 [2]; [6]) of over 50.1 µM and a TGI (SNB-19 [2]; read-out: pTGI (converted)) of 22.4 µM. For the same molecule, the Activity [3] was 80%, the GI50 (NCI-H522) was 1.35 µM and the CC50 (NCI-H522; [6]) was 38.9 µM. The TGI (NCI-H522; read-out: pTGI (converted)) was 7.94 µM, the GI50 (HOP-62) was 2.45 µM and the CC50 (HOP-62; [6]) was 36.3 µM. The TGI (HOP-62; read-out: pTGI (converted)) was 11.5 µM, the zone of inhibition at 500 µg/mL (Yamadazyma tenuis) was 0 mm and the growth at 10 µM [4] was 73.7%. The growth at 10 µM (SNB-19 [5]) was 39.8%, the growth at 10 µM (HCT-116) was 64.3% and the growth at 10 µM (HOP-92) was 57%. The growth at 10 µM (SF-268) was 66.3%.
